Measurements taken from ChEMBL document CHEMBL2169854, “New insight into the central benzodiazepine receptor-ligand interactions: design, synthesis, biological evaluation, and molecular modeling of 3-substituted 6-phenyl-4H-imidazo[1,5-a][1,4]benzodiazepines and related compounds” (J Med Chem, 2011).
Calls of active or inactive are those of the source. The calls are words filed in the database; no cut-off is given here.

Legend:
[1] = Displacement of [3H]flumazenil from central benzodiazepine receptor in bovine cortical membrane after 90 mins by beta liquid scintillation counting; format: cell membranes, Bos taurus
Procedure, shortened: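 At least six concentrations spanning 3 log units were tested in 2% DMSO. Ki was obtained by Cheng–Prusoff (Kd 0.85 nM bovine, 0.91 nM human), mean of three determinations.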

[2] = Displacement of [3H]flumazenil from central benzodiazepine receptor in human cortical membrane after 90 mins by beta liquid scintillation counting; format: cell membranes
[3] = species: Bos taurus; assay: Ratio of Ki for central benzodiazepine receptor in bovine cortical membrane to Ki for central benzodiazepine receptor in bovine cortical membrane in presence of 50 uM GABA; format: cell membranes
[4] = species: Homo sapiens; assay: Ratio of Ki for central benzodiazepine receptor in human cortical membrane to Ki for central benzodiazepine receptor in human cortical membrane in presence of 50 uM GABA; format: cell membranes
[5] = species: Rattus norvegicus; assay: Antagonist activity at central benzodiazepine receptor in Sprague-Dawley rat cerebrocortical synaptoneurosomes assessed as effect on GABA-induced [36]chloride ion flow after 10 seconds by beta liquid scintillation counting; format: functional
Procedure, shortened: (§1)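 Cerebral cortex from male Sprague-Dawley rats was homogenised and filtered, and synaptoneurosomes were washed in HEPES pH 7 buffer (145 mM NaCl, 5 mM KCl, 5 mM MgCl2, 1 mM CaCl2, 10 mM glucose). Aliquots of 1.5–2 mg protein were preincubated 10 min at 30 C. Drug was added with 0.2 μCi 36Cl−, uptake was stopped at 10 s, and filter-bound radioactivity was counted by scintillation.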

[6] = biological target: T1, GABA-A receptor; alpha-1/beta-2/gamma-2 (Homo sapiens) (UniProt P14867+P47870+P18507); assay: (§2) Modulation of human recombinant GABA-A alpha1beta2gamma2L receptor expressed in Xenopus laevis oocytes assessed as effect on GABA-induced chloride current at 1 uM incubated 60 seconds before addition of GABA measured after 30 seconds at holding potential -70 mV by two-microelectrode voltage clamp technique relative to control; format: cell-based; conditions: Oocyte
[7] = biological target: T1, GABA-A receptor; alpha-1/beta-2/gamma-2 (Homo sapiens); assay: as §2, with “at 10” for “at 1”; format: cell-based; conditions: Oocyte
[8] = biological target: T2, GABA A receptor alpha-1/beta-1/gamma-2 (Homo sapiens) (UniProt P14867+P18507+P18505); assay: as §2, with “alpha1beta1gamma2L” for “alpha1beta2gamma2L”; format: cell-based; conditions: Oocyte
[9] = biological target: T2, GABA A receptor alpha-1/beta-1/gamma-2 (Homo sapiens); assay: as §2, with “alpha1beta1gamma2L” for “alpha1beta2gamma2L”, “10” for “1”; format: cell-based; conditions: Oocyte
[10] = tested on: Oocyte; assay: as §2, with “alpha5beta2gamma2L” for “alpha1beta2gamma2L”; format: cell-based
[11] = tested on: Oocyte; assay: as §2, with “alpha5beta2gamma2L” for “alpha1beta2gamma2L”, “10” for “1”; format: cell-based
[12] = biological target: T1, GABA-A receptor; alpha-1/beta-2/gamma-2 (Homo sapiens); assay: (§3) Antagonist at human recombinant GABA-A alpha1beta2gamma2L receptor expressed in Xenopus laevis oocytes assessed as blockade of diazepam-induced potentiation of GABA-induced chloride current at 10 uM incubated 60 seconds before addition of GABA measured after 30 seconds at holding potential -70 mV by two-microelectrode voltage clamp technique; format: functional, cell-based; conditions: Oocyte
Procedure, shortened: (§4)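 Oocytes expressing human α1β2γ2L, α2β1γ2L or α5β2γ2L receptors were clamped at −70 mV. Compound at 10 μM was tested against the enhancement of the GABA EC10 response by 1.0 μM diazepam, with 60 s preapplication and 30 s coapplication. The response was expressed as percent potentiation, from 2–3 oocytes.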

[13] = biological target: T2, GABA A receptor alpha-1/beta-1/gamma-2 (Homo sapiens); assay: as §3, with “alpha1beta1gamma2L” for “alpha1beta2gamma2L”; format: functional, cell-based; conditions: Oocyte
[14] = tested on: Oocyte; assay: as §3, with “alpha5beta2gamma2L” for “alpha1beta2gamma2L”; format: functional, cell-based; procedure, shortened: as §4
[15] = species: Rattus norvegicus; assay: Agonist activity at central benzodiazepine receptor in Sprague-Dawley rat cerebrocortical synaptoneurosomes assessed as increase in GABA-induced [36]chloride ion flow after 10 seconds by beta liquid scintillation counting; format: functional; procedure, shortened: as §1
[16] = tested on: Mus musculus; assay: Anxiolytic effect in mouse assessed as increase in time spent in light compartment at 1 mg/kg, ip by light/dark box test; format: functional, organism-based; set-up: dose 1 mg/kg
Procedure, shortened: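 Male mice were used. Compound was given orally as a suspension in 1% CMC; diazepam was given ip in saline; volume 10 mL/kg. Each mouse was placed in the lit side of a two-compartment light/dark box and observed for 5 min, scoring time in the light and transfers. Groups were compared by ANOVA with Fisher PLSD.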

[17] = tested on: Mus musculus; assay: Myorelaxant activity in mouse assessed as motor coordination measuring number of falls at 1 mg/kg, ip measured for 30 seconds after 45 mins of compound administration by rotarod test; format: functional, organism-based; set-up: dose 1 mg/kg
[18] = biological target: T1, GABA-A receptor; alpha-1/beta-2/gamma-2 (Homo sapiens); assay: as §2, with “at 0.01” for “at 1”; format: cell-based; conditions: Oocyte
[19] = biological target: T1, GABA-A receptor; alpha-1/beta-2/gamma-2 (Homo sapiens); assay: as §2, with “at 0.1” for “at 1”; format: cell-based; conditions: Oocyte

| SMILES | Ki [1] [nM] | Ki [2] [nM] | Ratio Ki [3] | also measured |
| --- | --- | --- | --- | --- |
| CCOC(=O)c1ncn2c1CN=C(c1ccc(F)cc1)c1ccccc1-2 | 11.5 | 20.8 | 0.77 | Ratio Ki [4]: 0.96; Activity [5]: Active |
| CCOC(=O)c1ncn2c1CN=C(c1ccc(C)cc1)c1cc(Cl)ccc1-2 | 199 | 178 | 1.05 |  |
| CCOC(=O)c1ncn2c1CN=C(c1ccc(Cl)cc1)c1ccc3ccccc3c1-2 | > 10000 |  |  |  |
| NC(=O)c1ncn2c1CN=C(c1ccc(Cl)cc1)c1cc(Cl)ccc1-2 | > 10000 |  |  |  |
| N#Cc1ncn2c1CN=C(c1ccc(Cl)cc1)c1cc(Cl)ccc1-2 | 1650 |  |  |  |
| CNC(=O)c1ncn2c1CN=C(c1ccc(Cl)cc1)c1cc(Cl)ccc1-2 | > 10000 |  |  |  |
| Clc1ccc(C2=NCc3c(-c4nnn[nH]4)ncn3-c3ccc(Cl)cc32)cc1 | > 10000 |  |  |  |
| CCOC(=O)c1ncn2c1CN=C(c1ccc(OC)cc1)c1cc(Cl)ccc1-2 | 210 | 227 |  |  |
| O=C1OCCC2N=C(c3ccccc3)c3ccccc3-n3cnc1c32 (stereo unspecified) | 283 |  | 0.95 |  |
| CCOC(=O)c1ncn2c1C(C)N=C(c1ccc(F)cc1)c1cc(F)ccc1-2 (stereo unspecified) | 510 | 550 | 1.19 |  |
| CCOC(=O)c1ncn2c1CN=C(c1cccc3ccccc13)c1cc(Cl)ccc1-2 | 186 | 216 | 1.3 |  |
| CCOC(=O)c1ncn2c1CN=C(c1ccc(F)cc1)c1cc(Cl)ccc1-2 | 188 | 212 | 1.25 |  |
| CCOC(=O)c1ncn2c1CN(C)C(=O)c1cc(F)ccc1-2 [FLUMAZENIL] | 1.9 |  |  | Activity [5]: Active |
| CC(C)(C)OC(=O)c1ncn2c1CN=C(c1ccc(Cl)cc1)c1cc(Cl)ccc1-2 | 1300 |  |  |  |
| CCOC(=O)c1ncn2c1CN=C(c1ccc(Cl)cc1)c1cc(Cl)ccc1-2 | 236 | 210 | 1.3 |  |
| CCOC(=O)c1ncn2c1C(C)N=C(c1ccccc1)c1ccccc1-2 (stereo unspecified) | 453 | 750 | 1.3 |  |
| CCOC(=O)c1ncn2c1CN=C(c1cccc([N+](=O)[O-])c1)c1cc(F)ccc1-2 |  |  |  | Activity [6]: 14%; Activity [7]: -24%; Activity [8]: 10%; Activity [9]: -3.3%; Activity [10]: 27%; Activity [11]: -2.5%; Activity [12]: Active; Activity [13]: Active; Activity [14]: Active |
| CCOC(=O)c1ncn2c1CN=C(c1ccc(OC)cc1)c1ccccc1-2 | 110 | 120 | 0.78 |  |
| CCOC(=O)c1ncn2c1CN=C(c1cccc([N+](=O)[O-])c1)c1cc(Cl)ccc1-2 | 1.7 | 2.3 | 0.99 | Ratio Ki [4]: 0.98; Activity [5]: Active |
| CN(C)C(=O)c1ncn2c1CN=C(c1ccc(Cl)cc1)c1cc(Cl)ccc1-2 | > 10000 |  |  |  |
| CN1C(=O)CN=C(c2ccccc2F)c2cc([N+](=O)[O-])ccc21 [FLUNITRAZEPAM] | 5.17 | 6.5 | 1.68 | Ratio Ki [4]: 1.6; Activity [15]: Active |
| CN1C(=O)CN=C(c2ccccc2)c2cc(Cl)ccc21 |  |  |  | Activity [16]: Active; Activity [17]: Active |
| CCOC(=O)c1ncn2c1CN=C(c1ccc(Cl)cc1)c1ccccc1-2 | 12.7 | 22.5 | 0.84 | Ratio Ki [4]: 0.87; Activity [5]: Active; Activity [18]: 13%; Activity [19]: 1%; Activity [6]: 3.6%; Activity [7]: 6.3%; Activity [8]: -7%; Activity [9]: -18%; Activity [10]: -0.5%; Activity [11]: 0%; Activity [12]: Active; Activity [13]: Active; Activity [14]: Active |
